Assay results from ChEMBL document CHEMBL3774359, “Synthesis of benzofuran derivatives as selective inhibitors of tissue-nonspecific alkaline phosphatase: effects on cell toxicity and osteoblast-induced mineralization” (Bioorg Med Chem Lett, 2016).
pIC50, pKi: −log10 of the molar value. Activity calls are given as the source filed them. The calls are words filed in the database; no cut-off is given here.

What was measured:
[1] = target: T1, Alkaline phosphatase, placental type (Homo sapiens, UniProt P05187); experiment: Inhibition of human placental alkaline phosphatase using para-nitrophenylphosphate as substrate preincubated for 10 mins at pH 10.4 followed by substrate addition
T1 sequence (P05187 whole entry): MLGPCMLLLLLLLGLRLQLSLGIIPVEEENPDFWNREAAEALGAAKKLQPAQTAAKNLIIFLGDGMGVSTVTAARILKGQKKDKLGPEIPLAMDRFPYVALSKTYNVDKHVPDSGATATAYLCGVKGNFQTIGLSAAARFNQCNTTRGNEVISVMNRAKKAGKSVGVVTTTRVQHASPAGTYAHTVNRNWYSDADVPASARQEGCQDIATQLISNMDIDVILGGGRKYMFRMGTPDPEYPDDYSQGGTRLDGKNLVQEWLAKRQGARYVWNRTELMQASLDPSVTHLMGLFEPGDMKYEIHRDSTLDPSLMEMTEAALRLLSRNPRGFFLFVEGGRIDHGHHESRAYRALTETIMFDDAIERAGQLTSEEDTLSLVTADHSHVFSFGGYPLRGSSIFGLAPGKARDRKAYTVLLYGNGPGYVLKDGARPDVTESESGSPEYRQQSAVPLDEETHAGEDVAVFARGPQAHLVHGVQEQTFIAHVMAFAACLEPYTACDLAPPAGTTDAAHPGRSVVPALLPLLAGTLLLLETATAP

[2] = target: T2, Intestinal-type alkaline phosphatase (Bos taurus, UniProt P19111); experiment: Inhibition of bovine intestinal alkaline phosphatase using para-nitrophenylphosphate as substrate preincubated for 10 mins at pH 7.8 followed by substrate addition
T2 sequence (P19111 whole entry): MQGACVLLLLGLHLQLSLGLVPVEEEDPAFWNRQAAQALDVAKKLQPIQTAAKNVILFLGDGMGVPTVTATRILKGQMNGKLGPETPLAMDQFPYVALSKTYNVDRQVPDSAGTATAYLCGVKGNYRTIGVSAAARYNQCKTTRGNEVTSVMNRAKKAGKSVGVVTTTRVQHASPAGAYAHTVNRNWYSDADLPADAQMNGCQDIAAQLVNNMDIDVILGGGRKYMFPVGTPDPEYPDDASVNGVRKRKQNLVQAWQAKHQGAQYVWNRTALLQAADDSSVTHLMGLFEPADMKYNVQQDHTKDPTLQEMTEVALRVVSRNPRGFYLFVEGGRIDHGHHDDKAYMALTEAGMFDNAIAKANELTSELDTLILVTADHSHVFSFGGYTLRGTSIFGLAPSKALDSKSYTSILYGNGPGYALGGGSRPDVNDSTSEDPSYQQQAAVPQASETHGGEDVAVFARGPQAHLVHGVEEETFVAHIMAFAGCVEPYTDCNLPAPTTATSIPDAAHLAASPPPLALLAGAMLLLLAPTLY

[3] = target: T2, Intestinal-type alkaline phosphatase; experiment: Inhibition of bovine intestinal alkaline phosphatase using para-nitrophenylphosphate as substrate preincubated for 10 mins at pH 10.4 followed by substrate addition
[4] = Inhibition of porcine kidney TNAP using para-nitrophenylphosphate as substrate preincubated for 10 mins at pH 7.8 followed by substrate addition
[5] = target: T1, Alkaline phosphatase, placental type; experiment: Inhibition of human placental alkaline phosphatase using para-nitrophenylphosphate as substrate preincubated for 10 mins at pH 7.8 followed by substrate addition
[6] = Inhibition of porcine kidney TNAP using para-nitrophenylphosphate as substrate preincubated for 10 mins at pH 10.4 followed by substrate addition
[7] = target: T3, Alkaline phosphatase, tissue-nonspecific isozyme (Mus musculus) (UniProt P09242); conditions: C57BL/6J, 10 to 40 uM
T3 sequence (whole entry): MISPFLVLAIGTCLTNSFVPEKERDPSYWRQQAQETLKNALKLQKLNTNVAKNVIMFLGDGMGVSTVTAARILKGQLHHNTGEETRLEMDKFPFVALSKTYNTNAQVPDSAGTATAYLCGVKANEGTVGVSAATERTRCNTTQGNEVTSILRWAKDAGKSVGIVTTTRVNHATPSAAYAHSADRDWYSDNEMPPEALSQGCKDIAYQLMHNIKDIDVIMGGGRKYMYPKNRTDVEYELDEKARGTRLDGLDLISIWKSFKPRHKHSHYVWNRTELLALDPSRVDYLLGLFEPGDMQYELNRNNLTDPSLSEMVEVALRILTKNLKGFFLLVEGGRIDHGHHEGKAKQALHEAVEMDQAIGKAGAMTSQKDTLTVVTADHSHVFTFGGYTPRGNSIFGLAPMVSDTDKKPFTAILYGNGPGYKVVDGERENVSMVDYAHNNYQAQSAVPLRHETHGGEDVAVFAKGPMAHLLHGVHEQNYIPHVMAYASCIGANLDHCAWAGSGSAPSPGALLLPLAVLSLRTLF

[8] = Inhibition of porcine kidney TNAP using para-nitrophenylphosphate as substrate preincubated for 10 mins at pH 7.8 followed by substrate addition; parameters: species or system Sus scrofa
[9] = Cytotoxicity against mouse MOVAS1 cells assessed as reduction in cell viability at 10 to 40 uM after 3 days by MTT assay; format: cell-based; conditions: movas1, 72 h
In short: (§1)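 Cells (human osteoblast-like Saos-2 and MG63, mouse vascular smooth muscle line MOVAS-1, mouse primary osteoblasts) were incubated with or without inhibitor for 3 days. Viability was read by MTT assay.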

[10] = target: T3, Alkaline phosphatase, tissue-nonspecific isozyme (Mus musculus); experiment: Inhibition of TNAP in C57BL/6J mouse primary osteoblasts assessed as reduction of ascorbic acid and beta-glycerophosphate-induced mineralization at 10 uM after 6 days by alizarin red-s staining based assay relative to control
In short: (§2)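 Saos-2 cells and mouse primary osteoblasts received ascorbic acid plus β-glycerophosphate to stimulate differentiation and mineralization, with or without inhibitor. Mineral was quantified by Alizarin Red-S staining and expressed as percent of a control containing DMSO 0.1% (mL:mL) without inhibitor. Experiments were repeated in triplicate for each inhibitor (n = 9).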

Sus scrofa = species: Sus scrofa; experiment: Uncompetitive inhibition of porcine kidney TNAP using para-nitrophenylphosphate as substrate preincubated for 10 mins at pH 7.8 to 10.4 followed by substrate addition
[11] = Cytotoxicity against mouse primary osteoblasts assessed as reduction in cell viability at 10 to 40 uM after 3 days by MTT assay; format: cell-based; conditions: osteoblast, 72 h; in short: as §1
[12] = target: T4, Alkaline phosphatase, tissue-nonspecific isozyme (Homo sapiens) (UniProt P05186); experiment: Inhibition of TNAP in human Saos2 cells assessed as reduction of ascorbic acid and beta-glycerophosphate-induced mineralization at 20 to 40 uM after 6 days by alizarin red-s staining based assay; format: cell-based; conditions: SAOS-2; in short: as §2
T4 sequence (whole entry): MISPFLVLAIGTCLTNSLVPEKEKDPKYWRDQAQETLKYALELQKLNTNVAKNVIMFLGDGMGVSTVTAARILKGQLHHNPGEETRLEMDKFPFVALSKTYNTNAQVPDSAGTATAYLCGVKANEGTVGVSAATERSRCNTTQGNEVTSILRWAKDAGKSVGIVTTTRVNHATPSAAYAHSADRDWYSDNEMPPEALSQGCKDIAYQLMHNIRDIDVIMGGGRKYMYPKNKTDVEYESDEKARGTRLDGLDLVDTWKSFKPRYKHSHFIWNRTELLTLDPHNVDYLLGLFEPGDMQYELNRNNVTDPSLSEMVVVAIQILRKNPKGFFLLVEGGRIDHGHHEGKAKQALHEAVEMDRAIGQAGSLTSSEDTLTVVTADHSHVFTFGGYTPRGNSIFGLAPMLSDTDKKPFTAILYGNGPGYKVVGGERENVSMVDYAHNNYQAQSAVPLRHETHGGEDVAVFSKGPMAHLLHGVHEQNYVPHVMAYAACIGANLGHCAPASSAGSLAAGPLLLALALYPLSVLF

[13] = Cytotoxicity against human Saos2 cells assessed as reduction in cell viability at 10 to 40 uM after 3 days by MTT assay; format: cell-based; conditions: saos-2, 72 h; in short: as §1
[14] = Cytotoxicity against human MG63 cells assessed as reduction in cell viability at 10 to 40 uM after 3 days by MTT assay; format: cell-based; conditions: mg-63, 72 h; in short: as §1

Compound	pIC50 [1]	pIC50 [2]	pIC50 [3]	pIC50 [4]	pIC50 [5]	pIC50 [6]	inhibition [7]	pKi [8]	Activity [9]	inhibition [10] [%]	inhibition (Sus scrofa)	Activity [11]	inhibition [12]	Activity [13]	Activity [14]
N=c1sccn1CC(=O)c1cc2ccccc2o1	< 3.40	< 3.40	< 3.40	< 3.40	< 3.40	< 3.40	–	–	–	–	–	–	–	–	–
c1ccc([C@H]2CN3CCSC3=N2)cc1 [LEVAMISOLE]	< 3.40	< 3.40	< 3.40	3.59	< 3.40	4.39	inactive	4.33	–	–	–	–	–	–	–
N=c1sccn1CC(O)c1cc2ccccc2o1 (centres undefined)	< 3.40	< 3.40	< 3.40	< 3.40	< 3.40	< 3.40	–	–	–	–	–	–	–	–	–
C1=CN2CC(c3cc4ccccc4o3)N=C2S1 (centres undefined)	< 3.40	< 3.40	< 3.40	3.91	< 3.40	4.55	–	4.49	Non-toxic	20	Active	Non-toxic	Active	Non-toxic	Non-toxic
